Compound activity deposited in PubChem BioAssay by several laboratories.
In the library only some 1.7% were active in any assay of this set; here they are far more common.
VIM-2 inhibitor: blocks Pseudomonas aeruginosa VIM-2 metallo-beta-lactamase; AID 1527; 0.89% of 290,000 active; purified VIM-2, nitrocefin hydrolysis, epi-absorbance fluorescence; inhibition, % at 5.6 µM;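 active = inhibition above the mean of all tested compounds plus 3 SD, cutoff set per screening run, cut at about 7.5% in these data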;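 note: red hydrolysis product quenches plate fluorescence so inhibitors raise well fluorescence; 0% = enzyme with DMSO and 100% = DMSO without enzyme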
IMP-1 inh: blocks Pseudomonas aeruginosa IMP-1 metallo-beta-lactamase; purified IMP-1, nitrocefin hydrolysis, epi-absorbance fluorescence; AID 1556; inhibition, % at 5.6 µM; 0.45% of 290,000 active;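 active = inhibition above the mean plus 3 SD of all compounds in the same screening run, cut at about 4.5% in these data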;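 note: 0% = IMP-1 with DMSO and 100% = DMSO wells lacking enzyme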
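Assay system: purified recombinant IMP-1 beta-lactamase. Input: IMP-1 0.2 nM before substrate addition. Buffer or medium: Zinc- and detergent-supplemented HEPES buffer, pH 7.1. Schedule: 25 °C, 15 min preincubation, 25 min reaction. Signal: Epi-absorbance fluorescence, 480 nm excitation, 530 nm emission. Evaluation: percent inhibition from optical density relative to buffer-blank wells.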
proCasp3 act: activators of human procaspase-3 | 0.11% of 330,000 active | recombinant procaspase-3 D3A, Ac-DEVD-pNA absorbance 405 nm | AID 463141 | P42574 | activation, % at 8.5 µM;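 active = activation above the mean of all tested compounds plus 3 SD, cut at about 21% in these data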;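 note: 0% = DMSO alone and 100% = DMSO wells spiked with extra 5 µM PC-3 D3A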
Target sequence (P42574 whole entry D9A/D28A/D175A): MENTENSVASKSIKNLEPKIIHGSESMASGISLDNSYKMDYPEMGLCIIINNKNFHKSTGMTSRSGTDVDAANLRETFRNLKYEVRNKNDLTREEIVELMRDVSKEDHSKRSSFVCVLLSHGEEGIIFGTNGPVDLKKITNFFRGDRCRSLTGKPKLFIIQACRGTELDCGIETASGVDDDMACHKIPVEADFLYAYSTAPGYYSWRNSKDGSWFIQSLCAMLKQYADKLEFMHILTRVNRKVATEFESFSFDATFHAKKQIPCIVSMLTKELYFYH
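material = Procaspase-3 D3A mutant | probe or stimulus = Ac-DEVD-pNA | compound = single dose, 8.5 µM nominal compound, 0.8% DMSO | timing = 1 h preincubation, 2 h reaction | measured by = 405 nm absorbance of p-nitroaniline, reads at 0 and 120 min | benchmarks = DMSO-only low control, 5 µM PC-3 D3A high control | repeats = singlicate, each compound tested once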
Neddylation inh: blocks human cullin neddylation. P61081+Q13564. TR-FRET cullin neddylation, biochemical. calls only at 25 µM. 0.58% of 360,000 active. AID 651699; in the data active = inhibition above about 36%
procasp7 counter: counter-screen for procaspase-3 activators: activators of human procaspase-7. P55210. recombinant procaspase-7, Ac-DEVD-pNA absorbance 405 nm; D23A/D198A/D206A triple mutant, cannot self-cleave; scale: DMSO 0, 5 µM enzyme 100. activation, % at 8.5 µM. 0.093% of 330,000 active. AID 463210;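 active = percent activation above the screen-wide mean plus 3 SD, cut at about 25% in these data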
Target sequence (P55210 whole entry D23A/D198A/D206A): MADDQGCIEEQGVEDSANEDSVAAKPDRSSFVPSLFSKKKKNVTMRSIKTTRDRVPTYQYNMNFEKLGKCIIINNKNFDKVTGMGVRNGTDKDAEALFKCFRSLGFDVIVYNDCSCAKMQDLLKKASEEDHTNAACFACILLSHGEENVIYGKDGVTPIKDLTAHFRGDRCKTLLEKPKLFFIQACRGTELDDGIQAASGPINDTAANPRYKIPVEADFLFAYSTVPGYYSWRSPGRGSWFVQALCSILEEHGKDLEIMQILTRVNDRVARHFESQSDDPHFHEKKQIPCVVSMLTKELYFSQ
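Assay system: Uncleavable procaspase-7 mutant enzyme; Input: 2 µM procaspase-7 mutant as dispensed; Also added: DEVD-pNA substrate; Medium: Zinc-free HEPES pH 7.4 with 300 mM NaCl, 0.01% Triton X-100; Timing: 1 h compound preincubation, 2 h substrate cleavage, 25 °C; Measured by: Epi-absorbance of released pNA at 405 nm, two timepoints.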
PolyA inh: yeast polyadenylation inhibition; activity score, % at 12 µM; 0.02% of 300,000 active; S. cerevisiae SKY197-pL101 polyadenylation reporter, beta-gal luminescence; efflux-impaired pdr1/pdr3 knockout yeast; score 100 = 6 SD above DMSO;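 active = lowest replicate activity score at least 50, where 100 means six control SD above control mean; inconclusive = lowest score under 50 but half or more replicates reach 50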;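 note: yeast exposed to compound for 9 h at 30 °C; higher score means more reporter readthrough which indicates perturbed polyadenylation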
An asterisk follows results filed as active.

What do the screens show for `CN(C)S(=O)(=O)c1cccc(NC(=O)c2cc3c(=O)n4ccccc4nc3s2)c1`?
VIM-2 inhibitor: -4.2; IMP-1 inh: -2.4; proCasp3 act: 6.6; Neddylation inh: active; procasp7 counter: -4.3; PolyA inh: 16.9

Results for N#Cc1cc(-c2cccc(Cl)c2)c[nH]c1=O ?
VIM-2 inhibitor: -0.5; IMP-1 inh: -3.2; proCasp3 act: 4.6; Neddylation inh: inactive; procasp7 counter: 15.8; PolyA inh: 7.3

How did C=CCn1c(-c2ccccc2)n[nH]c1=S do in these assays?
VIM-2 inhibitor: 3.3; IMP-1 inh: -2.4; proCasp3 act: -14.5; Neddylation inh: inactive; procasp7 counter: -0.7; PolyA inh: 12.7

What do the screens show for `CCCNC(=O)c1cc(C)no1`?
VIM-2 inhibitor: -1.8; IMP-1 inh: -5.1; proCasp3 act: 4.7; Neddylation inh: inactive; procasp7 counter: -4.7; PolyA inh: 10.3

Results for COCCNC(=O)c1ccc2c(Cl)c3c(nc2c1)CCC3 ?
VIM-2 inhibitor: 2.9; IMP-1 inh: -3.0; proCasp3 act: -3.2; Neddylation inh: inactive; procasp7 counter: 8.7; PolyA inh: 10.4

Results for O=C(CC(C(=O)O)c1ccc(Cl)cc1Cl)c1ccc(Cl)cc1 (stereo unspecified) ?
VIM-2 inhibitor: 2.7; IMP-1 inh: -0.2; proCasp3 act: -1.8; Neddylation inh: inactive; procasp7 counter: -6.0; PolyA inh: 3.0

What do the screens show for `Cc1ccc(CC(=O)Nc2cccc(C)n2)cc1`?
VIM-2 inhibitor: -0.4; IMP-1 inh: -1.4; proCasp3 act: 0.3; Neddylation inh: inactive; procasp7 counter: 2.6; PolyA inh: 8.5

How did COCCNC(=O)c1ccc2c3n(nc2c1)-c1ccc(C)cc1CO3 do in these assays?
proCasp3 act: 7.6; Neddylation inh: active; procasp7 counter: -1.2; PolyA inh: -14.4

Results for CNC(=O)c1c(NC(=O)c2ccco2)sc2c1CCCC2 ?
VIM-2 inhibitor: 2.1; IMP-1 inh: -1.3; proCasp3 act: 6.5; Neddylation inh: active; procasp7 counter: 2.3; PolyA inh: 8.0

How did CC(C)S(=O)(=O)N1CCCC(C(=O)c2cccc(Cl)c2)C1 (stereo unspecified) do in these assays?
VIM-2 inhibitor: 1.0; IMP-1 inh: 39.5*; proCasp3 act: 2.0; Neddylation inh: inactive; procasp7 counter: 7.1; PolyA inh: -1.9

How did CCCNC(=O)c1ccc2c(=O)c(O)c(-c3ccsc3)[nH]c2c1 do in these assays?
proCasp3 act: 2.4; procasp7 counter: -0.8; PolyA inh: -8.2

What do the screens show for `NC(=O)C1CCN(C(=O)COc2ccc3c(c2)oc(=O)c2ccccc23)CC1`?
VIM-2 inhibitor: 11.7*; IMP-1 inh: -1.1; proCasp3 act: 6.1; procasp7 counter: 1.6; PolyA inh: 6.4

How did COc1ccc(-c2n[nH]c(C(F)(F)F)c2-c2cc3ccccc3o2)c(O)c1 do in these assays?
VIM-2 inhibitor: 1.1; IMP-1 inh: 1.7; proCasp3 act: 6.1; Neddylation inh: active; procasp7 counter: 4.3; PolyA inh: -9.4

How did Cc1ccn2c(=O)nc(SCC(=O)NCCc3ccccc3)nc2c1 do in these assays?
proCasp3 act: 7.8; Neddylation inh: inactive; procasp7 counter: 1.4; PolyA inh: -19.9

What do the screens show for `CC(C)(C)CC(=O)Nc1cccc2c1CCCC2`?
VIM-2 inhibitor: -0.6; IMP-1 inh: 6.9*; proCasp3 act: 1.2; Neddylation inh: inactive; procasp7 counter: -1.2; PolyA inh: -1.9

What do the screens show for `O=C(NC(=S)NCC1CCCO1)c1cccc([N+](=O)[O-])c1` (stereo unspecified)?
VIM-2 inhibitor: 0.2; IMP-1 inh: -2.6; proCasp3 act: 3.3; Neddylation inh: inactive; procasp7 counter: -10.5; PolyA inh: 2.6

Results for CCN1CCN(C(=O)c2ccc3c(Cl)c4c(nc3c2)CCCC4)CC1 ?
VIM-2 inhibitor: 8.2*; IMP-1 inh: -1.1; proCasp3 act: 0.6; Neddylation inh: inactive; procasp7 counter: -5.2; PolyA inh: 21.0

What do the screens show for `Cc1cc(C)nc(NS(=O)(=O)c2ccc(NC(=O)C3(c4ccccc4)CCCC3)cc2)n1`?
VIM-2 inhibitor: -0.8; IMP-1 inh: 0.3; proCasp3 act: 3.0; Neddylation inh: inactive; procasp7 counter: 7.8; PolyA inh: 1.3

How did CN(C)S(=O)(=O)NCCNC(=O)c1cc(OCC(F)(F)F)ccc1OCC(F)(F)F do in these assays?
VIM-2 inhibitor: -1.5; IMP-1 inh: -3.8; proCasp3 act: 0.3; Neddylation inh: inactive; procasp7 counter: -0.1; PolyA inh: -0.7

Results for COc1cc(/C=N\NC(=O)C2COc3ccccc3O2)cc(OC)c1O (stereo unspecified) ?
VIM-2 inhibitor: -3.5; IMP-1 inh: -5.3; proCasp3 act: 3.0; Neddylation inh: inactive; procasp7 counter: 8.7; PolyA inh: -4.2

Results for OCCN(CCO)c1ncnc2c1sc1nc(N3CCOCC3)c3c(c12)CCCC3 ?
VIM-2 inhibitor: 9.0*; IMP-1 inh: -2.5; proCasp3 act: -6.4; Neddylation inh: inactive; procasp7 counter: 10.7; PolyA inh: 15.2

How did Cc1c(Cc2ccccc2)c(=O)oc2c(C)c(OCC(=O)N3CCC(C(=O)O)CC3)ccc12 do in these assays?
VIM-2 inhibitor: -0.3; IMP-1 inh: -3.4; proCasp3 act: -0.3; procasp7 counter: 1.9; PolyA inh: 6.6

What do the screens show for `CC(=O)OCCCN1C(=O)c2cccc3cc(Br)cc(c23)C1=O`?
VIM-2 inhibitor: 11.7*; IMP-1 inh: 0.1; proCasp3 act: -6.0; procasp7 counter: 7.8; PolyA inh: -18.0

How did Cc1cccc(NC(=O)CNC(=O)CN2C(=O)NC3(CCCCC3C)C2=O)c1C (stereo unspecified) do in these assays?
proCasp3 act: 13.6; Neddylation inh: inactive; procasp7 counter: 8.0; PolyA inh: -6.0

How did CC(/C=N/N1CCN(c2ccccc2)CC1)=C\c1ccccc1 do in these assays?
VIM-2 inhibitor: -0.7; IMP-1 inh: -1.1; proCasp3 act: 2.3; Neddylation inh: inactive; procasp7 counter: -4.4; PolyA inh: 13.2

How did COc1ccccc1-c1cc(C(=O)NCCN2CCOCC2)no1 do in these assays?
VIM-2 inhibitor: 0.7; IMP-1 inh: -0.4; proCasp3 act: 3.4; Neddylation inh: inactive; procasp7 counter: -6.8; PolyA inh: -1.6

How did Nc1cccc2[nH]c(C(F)(F)F)nc12 do in these assays?
VIM-2 inhibitor: 2.6; IMP-1 inh: 14.9*; proCasp3 act: -1.0; Neddylation inh: inactive; procasp7 counter: -7.7; PolyA inh: -0.3

How did Cc1cccc(N(CC(=O)N/N=C/c2ccccc2C(=O)O)S(C)(=O)=O)c1C do in these assays?
VIM-2 inhibitor: -3.2; IMP-1 inh: -3.9; proCasp3 act: -4.0; Neddylation inh: inactive; procasp7 counter: 6.5; PolyA inh: -5.8
